Only some compounds are listed: those with a hit (about 5.8% of all), similar ones and a draw of the others.
IDH1 mut inh = inhibitors of IDH1 R132H reductase, primary screen, biochemical, plate reader, single point; Isocitrate dehydrogenase [NADP] cytoplasmic (Homo sapiens), O75874; diaphorase/resazurin fluorescence, 60 min; inhibition, % at 10 µM; hit rate 0.18% among 70,000; AID 624101, 2012; in the data active = inhibition above about 34%; inconclusive = no clear call, values can overlap the other calls; inactive = below about 11%
Pf Dd2 growth = P. falciparum Dd2 growth inhibitors, primary screen, SYBR Green fluorescence, single dose replicates; 72 h; hits give low values; activity change, % at 10 µM; hit rate 2.3% among 94,000; AID 1159554, 2015; in the data active = activity change below about -80%; inconclusive = no clear call, values can overlap the other calls
T cruzi growth-1 = T. cruzi intracellular proliferation inhibitors, primary screen, cell-based, beta-gal Tulahuen parasites, NIH3T3 host, luminescence; T. cruzi beta-gal in NIH3T3, GalScreen luminescence, 90 h; inhibition, % at 8.34 µM; hit rate 5.9% among 77,000; AID 624255, 2012;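 active = mean inhibition above about 93%, with at least 55% of replicates each passing it, limit read from the data, passing the limit was not always enough; inconclusive = only one of those two conditions holds; inactive = neither condition holds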
KDM4C inh = inhibitors of GASC-1 (KDM4C) histone demethylase, primary screen, biochemical, single concentration HTS; Lysine-specific demethylase 4C (Homo sapiens), Q9H3R0; GST-KDM4C 2-372, H3K9me3 peptide, LANCE TR-FRET; inhibition, % at 12.5 µM; hit rate 0.15% among 96,000;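 active = mean replicate inhibition above about 25%, with at least 55% of replicates also reaching it, limit read from the data, passing the limit was not always enough; inconclusive = only one of those two conditions met; inactive = neither condition met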
Target sequence (Q9H3R0 2-372 limits assumed): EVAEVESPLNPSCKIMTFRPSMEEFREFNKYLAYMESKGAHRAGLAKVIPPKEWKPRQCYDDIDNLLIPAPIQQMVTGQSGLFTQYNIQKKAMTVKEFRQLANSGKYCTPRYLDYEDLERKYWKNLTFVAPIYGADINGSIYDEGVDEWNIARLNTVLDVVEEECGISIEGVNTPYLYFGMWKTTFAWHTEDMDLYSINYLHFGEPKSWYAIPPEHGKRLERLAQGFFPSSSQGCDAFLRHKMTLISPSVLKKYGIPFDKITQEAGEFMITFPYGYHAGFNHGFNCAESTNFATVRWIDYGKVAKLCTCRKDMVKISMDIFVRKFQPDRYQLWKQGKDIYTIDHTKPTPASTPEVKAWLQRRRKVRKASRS
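System: N-terminal GST-fused human GASC-1 (KDM4C) fragment, residues 2-372 / Amount: 10 nM GST-KDM4C in enzyme reaction / Also added: H3K9me3 peptide with Fe(II)/2OG / Times: 30 min demethylation and 1 h detection at room temperature / Signal: LANCE TR-FRET / Read-out basis: Fall in 671/618 emission ratio as inhibition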
T cruzi growth-2 = T. cruzi intracellular proliferation inhibitors, confirmation, cell-based, NIH3T3 host, beta-gal parasite, luminescence, cherry-pick | shares compounds with T cruzi growth-1 | T. cruzi beta-gal in NIH3T3, GalScreen luminescence, 90 h | inhibition, % at 8.35 µM | hit rate 72% among 5,600 | AID 651739, 2012;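 active = mean replicate inhibition above about 95% and at least 55% of replicates individually reaching it, limit read from the data; inconclusive = only one of the two criteria is met; inactive = neither criterion is met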
T cruzi growth-3 = inhibitors of intracellular T. cruzi replication, confirmation, NIH3T3 host cells, beta-gal parasites, cherry-pick, set 2; T. cruzi beta-gal in NIH3T3, GalScreen luminescence, 90 h; inhibition, % at 2.09 µM; hit rate 21% among 5,600; shares compounds with T cruzi growth-1; AID 651740, 2012;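 active = mean inhibition above about 95%, with at least 55% of replicates also reaching it, limit read from the data; inconclusive = meets just one of the two conditions; inactive = meets neither condition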
NIH3T3 tox = cytotoxicity in mouse NIH/3T3 fibroblasts, confirmation, cytotoxicity control for T. cruzi proliferation inhibitor project, cell-based, cherry-pick, single point; hit rate 14% among 5,600; shares compounds with T cruzi growth-1; NIH/3T3 viability, CellTiter-Glo ATP luminescence, 90 h; AID 651742, 2012; cytotoxicity (signal decrease), % at 8.35 µM;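 active = mean signal decrease across replicates above about 35% based on untreated-well scatter, with enough replicates individually passing, limit read from the data; inconclusive = no rule stated though some were filed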
NIH3T3 tox 2 = NIH/3T3 fibroblast cytotoxicity, confirmation, cytotoxicity control, cell-based, cherry-pick, single point, set 2 | hit rate 56% among 5,600 | shares compounds with T cruzi growth-1 | NIH/3T3 viability, CellTiter-Glo ATP luminescence, 90 h | inhibition, % at 24.9 µM | AID 651744, 2012;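 active = mean loss of cell viability signal at or above a set limit, and enough replicates individually reaching it; inconclusive = meets only the mean limit or only the replicate share; inactive = meets neither condition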
Of the large screens only hits and unclear results are named; the others gave an inactive call (follow-up assays come after a bar, where shown).

CC(C)CC#Cc1ccc2c(c1)O[C@@H](CN(C)Cc1ccc3c(c1)OCO3)[C@@H](C)CN([C@@H](C)CO)S2(=O)=O	none
COc1cc(O)c(OC)c2c1C(=O)CC(c1ccccc1)O2 (stereo unspecified)	none (no result: Pf Dd2 growth, T cruzi growth-1, KDM4C inh)
CN1C(=O)c2cc(NC(=O)c3cccc(Cl)c3)ccc2OC[C@@H]2O[C@H](CC(=O)NC3CCCCC3)CC[C@@H]21	T cruzi growth-1 99.6 (no result: IDH1 mut inh) | T cruzi growth-2 98.7 | T cruzi growth-3 inactive | NIH3T3 tox inactive | NIH3T3 tox 2 60.3
C[C@@H]1CN([C@@H](C)CO)S(=O)(=O)c2ccc(/C=C/c3ccccc3)cc2O[C@H]1CN(C)C(=O)c1ccncc1	T cruzi growth-1 101 | T cruzi growth-2 103 | T cruzi growth-3 inactive | NIH3T3 tox 38 | NIH3T3 tox 2 70
COc1ccc(NC(=O)C(C)Oc2ccccc2C)c([N+](=O)[O-])c1 (stereo unspecified)	none (no result: Pf Dd2 growth, T cruzi growth-1, KDM4C inh)
C[C@@H]1CCCCO[C@@H](CN(C)Cc2ccc(C(F)(F)F)cc2)[C@H](C)CN([C@@H](C)CO)C(=O)c2cc(NC(=O)Nc3ccc(C(F)(F)F)cc3)ccc2O1	T cruzi growth-1 inconclusive (no result: IDH1 mut inh) | T cruzi growth-2 101.8 | T cruzi growth-3 116.6 | NIH3T3 tox inactive | NIH3T3 tox 2 inactive
CCCNC(=O)N1[C@H](CO)[C@@H](c2ccccc2)[C@H]1CNC(=O)c1ccccc1	none (no result: IDH1 mut inh)
C[C@H](CO)N1C[C@H](C)[C@H](CN(C)S(=O)(=O)c2ccc(F)cc2)OCCCC[C@H](C)Oc2ccc(NS(=O)(=O)c3ccc(F)cc3)cc2C1=O	T cruzi growth-1 119 (no result: IDH1 mut inh) | T cruzi growth-2 103 | T cruzi growth-3 inactive | NIH3T3 tox inactive | NIH3T3 tox 2 inactive
CCCNC(=O)N1[C@H](CO)[C@@H](c2ccccc2)[C@H]1CNC(=O)c1cccc(F)c1	none (no result: IDH1 mut inh)
COc1ccc(S(=O)(=O)N(C)C[C@H]2Oc3cc(C4=CCCC4)ccc3S(=O)(=O)N([C@@H](C)CO)C[C@@H]2C)cc1	none
C[C@@H]1CN([C@H](C)CO)S(=O)(=O)c2ccc(-c3ccncc3)cc2O[C@H]1CN(C)Cc1ccccn1	T cruzi growth-1 112.4 (no result: IDH1 mut inh) | T cruzi growth-2 inactive | T cruzi growth-3 inconclusive | NIH3T3 tox inconclusive | NIH3T3 tox 2 57.6
C[C@@H]1CN([C@H](C)CO)C(=O)c2cccc(NC(=O)Nc3ccc(C(F)(F)F)cc3)c2O[C@@H]1CN(C)CC1CC1	none
CC(O)(CNCc1ccc(Cl)cc1)CSc1ccccc1Cl (stereo unspecified)	none (no result: Pf Dd2 growth, T cruzi growth-1, KDM4C inh)
Cc1sc2ncn(CC(=O)Nc3ccc(F)c(Cl)c3)c(=O)c2c1C	none (no result: Pf Dd2 growth, T cruzi growth-1, KDM4C inh)
C[C@@H]1CN([C@@H](C)CO)C(=O)c2c(c3ccccc3n2C)-c2ccccc2CO[C@@H]1CN(C)S(=O)(=O)c1ccc([N+](=O)[O-])cc1	none (no result: IDH1 mut inh, T cruzi growth-1)
CO[C@H](CN(C)C(=O)Nc1ccc(Cl)cc1)[C@@H](C)CN(Cc1ccccc1Cl)[C@H](C)CO	T cruzi growth-1 102 | T cruzi growth-2 106 | T cruzi growth-3 inactive | NIH3T3 tox inactive | NIH3T3 tox 2 77
CN(C)C(=O)c1cccc(-c2ccc3c(c2)[C@@H]2[C@@H](CCN2C(=O)c2ccccc2F)[C@H](CO)N3)c1	T cruzi growth-1 101.3 (no result: IDH1 mut inh) | T cruzi growth-2 100.7 | T cruzi growth-3 inactive | NIH3T3 tox inactive | NIH3T3 tox 2 inactive
CCc1c(C#N)c(SCC(=O)c2c(C)[nH]c3ccccc23)nc2c1C(=O)CC(C)(C)C2	none (no result: Pf Dd2 growth, T cruzi growth-1, KDM4C inh)
